Reference: ChEMBL document CHEMBL1147988, “Synthesis of bridged piperazines with sigma receptor affinity” (Eur J Med Chem, 2007)

Tests used:
[1] = target: Sigma non-opioid intracellular receptor 1 (Cavia porcellus) (UniProt Q60492); assay: Selectivity for guinea pig sigma 1 receptor over rat sigma 2 receptor
Mu-type opioid receptor = Mu-type opioid receptor (Cavia porcellus, UniProt P97266); assay: Displacement of [3H]DAMGO from mu opioid receptor in guinea pig brain membrane; format: cell membranes
[2] = target: Sigma non-opioid intracellular receptor 1 (Cavia porcellus, UniProt Q60492); assay: Displacement of [3H](+)-pentazocine from sigma 1 receptor in guinea pig brain membrane; format: cell membranes
Sigma 2 receptor = assay: Displacement of [3H]ditolylguanidine from sigma 2 receptor in Sprague-Dawley rat liver membrane; format: cell membranes
[3] = target: Kappa-type opioid receptor (Cavia porcellus, UniProt P41144); assay: Displacement of [3H]U-69593 from kappa opioid receptor in guinea pig brain membrane; format: cell membranes
Cavia porcellus = species on record: Cavia porcellus; assay: Displacement of [3H]MK-801 from NMDA receptor in guinea pig brain membrane at 10 uM; format: cell membranes
Summary of the method: (§1)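 Single-point screen: percent inhibition of radioligand binding to guinea pig brain membranes with test compound at 10 µM.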

[4] = target: Mu-type opioid receptor (Cavia porcellus) (UniProt P97266); assay: Displacement of [3H]DAMGO from mu opioid receptor in guinea pig brain membrane at 10 uM; format: cell membranes; summary of the method: as §1
[5] = target: Kappa-type opioid receptor (Cavia porcellus) (UniProt P41144); assay: Displacement of [3H]U-69593 from kappa opioid receptor in guinea pig brain membrane at 10 uM; format: cell membranes
Summary of the method: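 Single-concentration test reported as percent inhibition of [3H]-U-69593 binding to guinea pig brain membranes. All experiments run in triplicate. Glass fibre filters presoaked 2 h at 4 °C in 0.5% polyethylenimine, then harvested by filtration. Bound radioactivity counted by liquid scintillation at 66% counting efficiency.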

[6] = Displacement of [3H]MK-801 from NMDA receptor in guinea pig brain membrane; format: cell membranes, Cavia porcellus

Sigma non-opioid intracellular receptor 1, sequence (Q60492 whole entry): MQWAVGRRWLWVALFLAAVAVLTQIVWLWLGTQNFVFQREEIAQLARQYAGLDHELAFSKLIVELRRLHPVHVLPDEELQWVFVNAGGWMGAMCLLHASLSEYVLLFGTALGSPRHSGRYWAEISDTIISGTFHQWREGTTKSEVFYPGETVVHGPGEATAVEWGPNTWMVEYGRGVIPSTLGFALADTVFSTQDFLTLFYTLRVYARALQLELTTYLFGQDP
Kappa-type opioid receptor, sequence (P41144 whole entry): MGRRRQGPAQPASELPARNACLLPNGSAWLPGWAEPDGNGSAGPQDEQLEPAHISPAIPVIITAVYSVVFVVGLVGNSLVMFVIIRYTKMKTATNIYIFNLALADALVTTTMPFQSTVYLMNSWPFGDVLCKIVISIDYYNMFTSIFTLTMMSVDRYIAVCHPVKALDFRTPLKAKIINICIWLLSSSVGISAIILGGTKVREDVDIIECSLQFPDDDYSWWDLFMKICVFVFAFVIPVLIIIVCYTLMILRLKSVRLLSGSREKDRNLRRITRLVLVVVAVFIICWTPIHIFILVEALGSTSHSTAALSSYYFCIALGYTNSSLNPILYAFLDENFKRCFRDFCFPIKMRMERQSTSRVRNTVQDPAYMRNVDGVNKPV
Mu-type opioid receptor (Cavia porcellus), sequence (P97266 whole entry): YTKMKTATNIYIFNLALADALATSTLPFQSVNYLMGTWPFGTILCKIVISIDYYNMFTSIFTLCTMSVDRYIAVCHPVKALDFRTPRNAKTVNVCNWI
Mu-type opioid receptor, sequence (P97266 whole entry): as above
Sigma non-opioid intracellular receptor 1 (Cavia porcellus), sequence (Q60492 whole entry): as the sequence (Q60492 whole entry) above
Kappa-type opioid receptor (Cavia porcellus), sequence (P41144 whole entry): as the sequence (P41144 whole entry) above

CCCCN1CC2CCC(OCc3ccccc3)C1CN2Cc1ccccc1 (centres undefined)
Selectivity ratio [1]: 21
Ki (Mu-type opioid receptor): 3.32 µM
Ki [2]: 39.5 nM
Ki (Sigma 2 receptor): 820 nM
Ki [3]: 1110 nM
inhibition (Cavia porcellus): 21.5%

CN1CC2CCC(O)C1CN2Cc1ccccc1 (single isomer, unassigned; form 1) [listing 1 of 2 here]
inhibition [4]: 4.7%
inhibition [5]: 13.2%
inhibition (Cavia porcellus): 13.7%

c1ccc(CCN2CC3CCC(OCc4ccccc4)C2CN3Cc2ccccc2)cc1 (centres undefined)
inhibition [4]: 34.8%
Ki [2]: 175 nM
Ki (Sigma 2 receptor): 628 nM
Ki [3]: 2230 nM
inhibition (Cavia porcellus): 16.4%

CN1CC2CCC(O)C1CN2Cc1ccccc1 (single isomer, unassigned; form 1) [listing 2 of 2 here]
Ki [2]: 4970 nM
Ki (Sigma 2 receptor): 2890 nM

COC1CCC2CN(CCc3ccccc3)C1CN2Cc1ccccc1 (centres undefined)
inhibition [4]: 68.6%
Ki [2]: 76 nM
Ki (Sigma 2 receptor): 297 nM
Ki [3]: 5020 nM
inhibition (Cavia porcellus): 50.5%

O[C@@H]1CCC2CN(CCc3ccccc3)C1CN2Cc1ccccc1 (some centres undefined)
Ki (Mu-type opioid receptor): 4.96 µM
Ki [2]: 33.3 nM
Ki (Sigma 2 receptor): 343 nM
Ki [3]: 2460 nM
inhibition (Cavia porcellus): 21.9%

OC1CCC2CN(CCc3ccccc3)C1CN2Cc1ccccc1 (single isomer, unassigned)
Ki (Mu-type opioid receptor): 4.05 µM
Ki [2]: 29.5 nM
Ki (Sigma 2 receptor): 588 nM
Ki [3]: 1290 nM
inhibition (Cavia porcellus): 20.6%

CN1CC2CCC(O)C1CN2Cc1ccccc1 (single isomer, unassigned; form 2) [listing 1 of 2 here]
inhibition [4]: 8.5%
inhibition [5]: 12.6%
inhibition (Cavia porcellus): 21%

CCCCN1CC2CCC(O)C1CN2Cc1ccccc1 (centres undefined)
inhibition [4]: 37.9%
Ki [2]: 23.4 nM
Ki (Sigma 2 receptor): 447 nM
Ki [3]: 1600 nM
inhibition (Cavia porcellus): 52.3%

COC1(OC)CC[C@H]2CN(C)[C@@H]1CN2Cc1ccccc1
inhibition [4]: 27.6%
Ki [2]: 3500 nM
Ki (Sigma 2 receptor): 1830 nM
Ki [3]: > 10000 nM
inhibition (Cavia porcellus): 44.3%

CO[C@@H]1CC[C@H]2CN(C)[C@@H]1CN2Cc1ccccc1
inhibition [4]: 21.5%
Ki [2]: 1350 nM
Ki (Sigma 2 receptor): 327 nM
Ki [3]: 3590 nM
inhibition (Cavia porcellus): 8.7%

CN1CC2CCC(O)C1CN2Cc1ccccc1 (single isomer, unassigned; form 2) [listing 2 of 2 here]
Ki [2]: 2400 nM
Ki (Sigma 2 receptor): 4180 nM

CN[C@]1(c2ccccc2Cl)CCCCC1=O [ESKETAMINE]
Ki [6]: 108 nM

CN1C[C@@H]2CC[C@@H](OCc3ccccc3)[C@H]1CN2Cc1ccccc1
inhibition [4]: 70.4%
Ki [2]: 16.2 nM
Ki (Sigma 2 receptor): 30.4 nM
Ki [3]: 585 nM
inhibition (Cavia porcellus): 0%

c1ccc(C2(N3CCCCC3)CCCCC2)cc1 [PHENCYCLIDINE]
Ki [6]: 28 nM

CCCCN1CC2CCC(OC)C1CN2Cc1ccccc1 (centres undefined)
Selectivity ratio [1]: 16
inhibition [4]: 37.4%
Ki [2]: 13.2 nM
Ki (Sigma 2 receptor): 219 nM
Ki [3]: 157 nM
inhibition (Cavia porcellus): 55.5%
